Source: ChEMBL document CHEMBL2311433, “Inhibition of protein glycation by urea and thiourea derivatives of glycine/proline conjugated benzisoxazole analogue - synthesis and structure-activity studies” (Eur J Med Chem, 2013)

These molecules were tested against Albumin (Bos taurus, UniProt P02769) (assay: Inhibition of glycation of bovine serum albumin assessed as advanced glycated end product measured after 7 days by spectrofluorimeter in presence of glucose anhydrous). Conditions: not given; call rule not given here.
Method in brief: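 BSA (10 mg/mL) incubated with anhydrous glucose (50 mg/mL) in 67 mM sodium phosphate buffer, pH 7.4, containing 3 mM sodium azide; compounds dissolved in DMSO. Incubation 37 °C for 7 days. Then 100% trichloroacetic acid added and the mixture centrifuged at 15,000 rpm, 4 min, 4 °C. A PBS, pH 10, was also prepared.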

Sequence of Albumin (P02769 whole entry): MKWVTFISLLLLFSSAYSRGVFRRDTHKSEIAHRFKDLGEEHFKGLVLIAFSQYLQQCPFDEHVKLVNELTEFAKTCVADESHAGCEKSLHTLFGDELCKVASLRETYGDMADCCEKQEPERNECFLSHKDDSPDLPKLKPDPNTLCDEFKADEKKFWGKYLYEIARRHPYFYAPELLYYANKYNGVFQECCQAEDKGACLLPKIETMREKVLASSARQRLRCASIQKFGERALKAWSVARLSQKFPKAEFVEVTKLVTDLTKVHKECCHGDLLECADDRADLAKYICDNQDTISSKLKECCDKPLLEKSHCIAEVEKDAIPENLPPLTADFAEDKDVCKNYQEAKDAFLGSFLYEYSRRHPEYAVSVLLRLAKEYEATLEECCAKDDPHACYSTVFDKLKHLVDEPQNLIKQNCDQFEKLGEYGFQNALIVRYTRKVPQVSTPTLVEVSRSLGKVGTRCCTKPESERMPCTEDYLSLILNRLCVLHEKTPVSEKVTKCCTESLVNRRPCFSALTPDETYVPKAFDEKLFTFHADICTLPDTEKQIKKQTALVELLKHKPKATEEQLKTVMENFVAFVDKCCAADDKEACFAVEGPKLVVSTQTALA

IC50 | Compound
Not Active | O=C(CNC(=S)Nc1ccc(Cl)cc1)N1CCC(c2noc3cc(F)ccc23)CC1
Not Active | CC(C)(C)OC(=O)N1CCCC1C(=O)N1CCC(c2noc3cc(F)ccc23)CC1 (stereo not given)
Not Active | CC(C)(C)OC(=O)NCC(=O)N1CCC(c2noc3cc(F)ccc23)CC1
Not Active | O=C(CNC(=S)Nc1cccc(Cl)c1)N1CCC(c2noc3cc(F)ccc23)CC1

Same assay, conditions: read-out: IC50

Compound | IC50
O=C(C1CCCN1C(=O)Nc1cccc(Cl)c1)N1CCC(c2noc3cc(F)ccc23)CC1 (stereo not given) | 145 µM
O=C(CNC(=S)Nc1ccc(F)cc1)N1CCC(c2noc3cc(F)ccc23)CC1 | 70.3 µM
O=C(C1CCCN1C(=S)Nc1ccc(Cl)cc1)N1CCC(c2noc3cc(F)ccc23)CC1 (stereo not given) | 59.4 µM
O=C(C1CCCN1C(=S)Nc1cccc(Cl)c1)N1CCC(c2noc3cc(F)ccc23)CC1 (stereo not given) | 126 µM
O=C(NCC(=O)N1CCC(c2noc3cc(F)ccc23)CC1)Nc1ccccc1F | 55.5 µM
O=C(NCC(=O)N1CCC(c2noc3cc(F)ccc23)CC1)Nc1ccc(Cl)cc1 | 83.9 µM
O=C(C1CCCN1C(=O)Nc1ccc(Cl)cc1)N1CCC(c2noc3cc(F)ccc23)CC1 (stereo not given) | 60.3 µM
O=C(CNC(=S)Nc1ccccc1)N1CCC(c2noc3cc(F)ccc23)CC1 | 380 µM
O=C(C1CCCN1C(=S)Nc1ccc(F)cc1)N1CCC(c2noc3cc(F)ccc23)CC1 (stereo not given) | 70.9 µM
O=C(NCC(=O)N1CCC(c2noc3cc(F)ccc23)CC1)Nc1ccc(F)cc1 | 75.8 µM
O=C(NCC(=O)N1CCC(c2noc3cc(F)ccc23)CC1)Nc1cccc(F)c1 | 100 µM
O=C(C1CCCN1C(=O)Nc1cccc(F)c1)N1CCC(c2noc3cc(F)ccc23)CC1 (stereo not given) | 117 µM
O=C(C1CCCN1C(=O)Nc1ccc(F)cc1)N1CCC(c2noc3cc(F)ccc23)CC1 (stereo not given) | 76.1 µM
O=C(C1CCCN1C(=O)Nc1ccccc1)N1CCC(c2noc3cc(F)ccc23)CC1 (stereo not given) | 340 µM
O=C(NCC(=O)N1CCC(c2noc3cc(F)ccc23)CC1)Nc1ccccc1 | 390 µM
O=C(C1CCCN1C(=S)Nc1ccccc1)N1CCC(c2noc3cc(F)ccc23)CC1 (stereo not given) | 295 µM
O=C(NCC(=O)N1CCC(c2noc3cc(F)ccc23)CC1)Nc1cccc(Cl)c1 | 144 µM

The remaining lines, values ahead:

IC50 | Compound
7.8 µM | O=C(C1CCCN1C(=S)Nc1ccccc1F)N1CCC(c2noc3cc(F)ccc23)CC1 (stereo not given)
4.9 µM | O=C(CNC(=S)Nc1cccc(Br)c1)N1CCC(c2noc3cc(F)ccc23)CC1
20.5 µM | COc1cccc(NC(=S)N2CCCC2C(=O)N2CCC(c3noc4cc(F)ccc34)CC2)c1 (stereo not given)
30.6 µM | COc1ccccc1NC(=O)N1CCCC1C(=O)N1CCC(c2noc3cc(F)ccc23)CC1 (stereo not given)
54.8 µM | O=C(C1CCCN1C(=O)Nc1ccccc1F)N1CCC(c2noc3cc(F)ccc23)CC1 (stereo not given)
33.4 µM | COc1cccc(NC(=O)N2CCCC2C(=O)N2CCC(c3noc4cc(F)ccc34)CC2)c1 (stereo not given)
5.2 µM | COc1ccccc1NC(=S)N1CCCC1C(=O)N1CCC(c2noc3cc(F)ccc23)CC1 (stereo not given)
3.9 µM | COc1ccc(NC(=S)N2CCCC2C(=O)N2CCC(c3noc4cc(F)ccc34)CC2)cc1 (stereo not given)
4.7 µM | O=C(C1CCCN1C(=S)Nc1cccc(Br)c1)N1CCC(c2noc3cc(F)ccc23)CC1 (stereo not given)
3.6 µM | COc1ccc(NC(=S)NCC(=O)N2CCC(c3noc4cc(F)ccc34)CC2)cc1
6.8 µM | O=C(C1CCCN1C(=O)Nc1ccc(Br)cc1)N1CCC(c2noc3cc(F)ccc23)CC1 (stereo not given)
6.3 µM | O=C(CNC(=S)Nc1ccccc1Br)N1CCC(c2noc3cc(F)ccc23)CC1
20.2 µM | COc1ccccc1NC(=O)NCC(=O)N1CCC(c2noc3cc(F)ccc23)CC1
15.3 µM | COc1cccc(NC(=S)NCC(=O)N2CCC(c3noc4cc(F)ccc34)CC2)c1
21.1 µM | COc1cccc(NC(=O)NCC(=O)N2CCC(c3noc4cc(F)ccc34)CC2)c1
9.1 µM | O=C(CNC(=S)Nc1ccccc1F)N1CCC(c2noc3cc(F)ccc23)CC1
19.5 µM | COc1ccc(NC(=O)NCC(=O)N2CCC(c3noc4cc(F)ccc34)CC2)cc1
6.9 µM | O=C(C1CCCN1C(=O)Nc1cccc(Br)c1)N1CCC(c2noc3cc(F)ccc23)CC1 (stereo not given)
7.8 µM | O=C(C1CCCN1C(=S)Nc1ccccc1Br)N1CCC(c2noc3cc(F)ccc23)CC1 (stereo not given)
41.9 µM | C[C@@H]1O[C@@H](OC[C@H]2O[C@@H](Oc3c(-c4ccc(O)c(O)c4)oc4cc(O)cc(O)c4c3=O)[C@H](O)[C@@H](O)[C@@H]2O)[C@H](O)[C@H](O)[C@H]1O [RUTIN]
4.1 µM | COc1ccccc1NC(=S)NCC(=O)N1CCC(c2noc3cc(F)ccc23)CC1
22.1 µM | COc1ccc(NC(=O)N2CCCC2C(=O)N2CCC(c3noc4cc(F)ccc34)CC2)cc1 (stereo not given)
9.3 µM | O=C(NCC(=O)N1CCC(c2noc3cc(F)ccc23)CC1)Nc1cccc(Br)c1
8.5 µM | O=C(NCC(=O)N1CCC(c2noc3cc(F)ccc23)CC1)Nc1ccc(Br)cc1
